ChEMBL document CHEMBL1157616, “Identification of 2-anilino-9-methoxy-5,7-dihydro-6H-pyrimido[5,4-d][1]benzazepin-6-ones as dual PLK1/VEGF-R2 kinase inhibitor chemotypes by structure-based lead generation” (J Med Chem, 2010)
Calls of active or inactive are those of the source. How the calls were made is not given here.

How the values were obtained:
[1] = biological target: T1, Vascular endothelial growth factor receptor 2 (Homo sapiens, UniProt P35968); experiment: Inhibition of VEGFR2 assessed as [33Pi] incorporation by microplate scintillation counting in presence of 1 uM ATP
Procedure, shortened: (§1)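 Substrates: Poly(Glu,Tyr)4:1 for VEGFR2; Poly(Glu,Tyr) or Poly(Ala,Glu,Lys,Tyr) for INS-R; RBER-CHKtide or casein for PLK1. Incubated 30 °C, 80 min, stopped with 2% H3PO4. Singlicate; activity referenced to no-enzyme and no-inhibitor controls.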

[2] = biological target: Serine/threonine-protein kinase PLK1 (Homo sapiens, UniProt P53350); experiment: Inhibition of PLK1 assessed as [33Pi] incorporation by microplate scintillation counting in presence of 1 uM ATP
[3] = biological target: Insulin receptor (Homo sapiens, UniProt P06213); experiment: Inhibition of INSR assessed as [33Pi] incorporation by microplate scintillation counting in presence of 1 uM ATP; procedure, shortened: as §1
[4] = tested on: NCI60; experiment: Antiproliferative activity against human NCI60 cells at 10 uM after 48 hrs by sulforhodamine B assay; assay type: functional, cell-based
Procedure, shortened: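 NCI 60-cell-line prescreen with compound given once at 10 μM. Cells grown in RPMI 1640 with 5% FBS and 2 mM L-glutamine, plated 24 h before dosing, then exposed 48 h at 37 °C. Fixed with cold TCA, stained with SRB, absorbance read at 515 nm, and percent growth taken relative to time-zero and control wells.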

[5] = biological target: T1, Vascular endothelial growth factor receptor 2; experiment: Inhibition of VEGFR2 in HUE cells assessed as inhibition of VEGF-induced autophosphorylation treated for 90 mins before VEGF challenge by ELISA; assay type: cell-based
[6] = tested on: IGROV-1; experiment: Growth inhibition of human IGROV1 cells after 48 hrs by sulforhodamine B assay; assay type: functional; details: IGROV-1, 48 h
Procedure, shortened: (§2)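 NCI SRB assay with five drug concentrations, top concentration 100 μM, 48 h exposure at 37 °C in RPMI 1640/5% FBS. GI50 is the concentration giving [(Ti−Tz)/(C−Tz)]×100 = 50. Values are means of two independent runs on different dates, each run in duplicate.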

[7] = tested on: CAKI-1; experiment: Growth inhibition of human Caki1 cells after 48 hrs by sulforhodamine B assay; assay type: functional; details: CAKI-1, 48 h; procedure, shortened: as §2
[8] = tested on: UACC-257; experiment: Growth inhibition of human UACC257 cells after 48 hrs by sulforhodamine B assay; assay type: functional; details: UACC-257, 48 h; procedure, shortened: as §2
[9] = tested on: HUVEC; experiment: Inhibition of angiogenesis in HUVEC assessed as inhibition of VEGF-induced sprout growth from cellular spheroids after 24 hrs; assay type: functional, cell-based; details: Homo sapiens
Procedure, shortened: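 Spheroids of 500 primary HUVEC formed overnight in hanging drops, then embedded in collagen gel. Compound added with VEGF-A at 25 ng/mL final, incubated 37 °C for 24 h, then fixed in 4% paraformaldehyde. Cumulative sprout length measured by image analysis; the mean of 10 random spheroids counts as one data point. IC50 from curve fitting.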

T1 sequence (P35968 whole entry): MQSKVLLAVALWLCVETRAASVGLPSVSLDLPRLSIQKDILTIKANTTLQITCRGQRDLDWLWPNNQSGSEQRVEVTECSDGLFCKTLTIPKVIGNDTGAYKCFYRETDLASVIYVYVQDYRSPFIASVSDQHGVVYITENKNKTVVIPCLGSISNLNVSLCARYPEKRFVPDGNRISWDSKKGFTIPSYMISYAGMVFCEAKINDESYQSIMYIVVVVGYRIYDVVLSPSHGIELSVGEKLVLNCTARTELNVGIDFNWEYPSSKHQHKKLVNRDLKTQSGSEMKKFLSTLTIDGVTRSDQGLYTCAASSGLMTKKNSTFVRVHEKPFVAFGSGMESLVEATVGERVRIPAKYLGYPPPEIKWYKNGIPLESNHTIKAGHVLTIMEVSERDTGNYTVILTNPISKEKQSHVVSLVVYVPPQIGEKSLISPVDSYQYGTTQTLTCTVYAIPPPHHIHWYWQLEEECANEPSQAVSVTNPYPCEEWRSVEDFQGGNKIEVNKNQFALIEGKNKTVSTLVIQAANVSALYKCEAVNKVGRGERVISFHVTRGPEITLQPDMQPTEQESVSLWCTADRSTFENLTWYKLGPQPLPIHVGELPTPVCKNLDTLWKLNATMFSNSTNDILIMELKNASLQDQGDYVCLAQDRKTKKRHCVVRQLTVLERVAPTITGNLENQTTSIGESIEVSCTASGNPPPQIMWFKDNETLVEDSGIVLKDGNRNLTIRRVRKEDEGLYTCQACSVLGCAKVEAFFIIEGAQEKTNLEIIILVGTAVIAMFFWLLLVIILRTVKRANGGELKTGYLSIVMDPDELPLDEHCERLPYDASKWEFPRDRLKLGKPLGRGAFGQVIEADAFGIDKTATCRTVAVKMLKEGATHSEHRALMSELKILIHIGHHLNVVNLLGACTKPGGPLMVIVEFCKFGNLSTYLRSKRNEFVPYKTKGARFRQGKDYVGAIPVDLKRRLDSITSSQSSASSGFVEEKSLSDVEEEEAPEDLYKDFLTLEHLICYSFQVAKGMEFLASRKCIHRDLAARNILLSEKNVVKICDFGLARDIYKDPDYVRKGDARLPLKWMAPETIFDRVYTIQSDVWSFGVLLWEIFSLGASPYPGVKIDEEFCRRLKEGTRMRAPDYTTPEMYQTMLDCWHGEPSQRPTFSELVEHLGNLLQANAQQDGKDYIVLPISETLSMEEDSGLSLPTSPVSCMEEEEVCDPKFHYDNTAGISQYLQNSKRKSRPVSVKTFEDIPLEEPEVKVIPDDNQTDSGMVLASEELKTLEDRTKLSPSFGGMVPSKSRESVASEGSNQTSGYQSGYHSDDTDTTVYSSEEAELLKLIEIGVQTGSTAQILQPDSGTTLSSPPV
Insulin receptor, sequence (P06213 28-758 limits assumed): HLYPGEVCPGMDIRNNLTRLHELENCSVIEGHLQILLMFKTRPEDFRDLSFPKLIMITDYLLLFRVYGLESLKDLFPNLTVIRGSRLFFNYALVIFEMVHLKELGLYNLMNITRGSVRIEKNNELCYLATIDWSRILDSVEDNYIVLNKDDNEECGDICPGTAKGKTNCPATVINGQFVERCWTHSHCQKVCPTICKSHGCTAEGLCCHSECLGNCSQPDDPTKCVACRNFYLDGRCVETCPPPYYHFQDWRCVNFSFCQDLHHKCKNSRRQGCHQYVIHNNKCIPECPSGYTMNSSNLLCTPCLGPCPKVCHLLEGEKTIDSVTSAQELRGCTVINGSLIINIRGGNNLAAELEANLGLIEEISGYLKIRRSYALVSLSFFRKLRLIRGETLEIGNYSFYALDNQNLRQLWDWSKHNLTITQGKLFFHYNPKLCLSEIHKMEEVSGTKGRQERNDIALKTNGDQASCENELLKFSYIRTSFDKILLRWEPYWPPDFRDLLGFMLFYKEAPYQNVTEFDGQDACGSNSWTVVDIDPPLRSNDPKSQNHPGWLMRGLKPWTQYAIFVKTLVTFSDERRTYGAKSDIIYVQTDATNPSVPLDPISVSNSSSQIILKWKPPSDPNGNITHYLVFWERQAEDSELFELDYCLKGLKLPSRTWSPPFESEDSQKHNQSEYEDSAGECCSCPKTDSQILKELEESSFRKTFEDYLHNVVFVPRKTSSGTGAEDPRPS
Insulin receptor, sequence (P06213 763-1382 limits assumed): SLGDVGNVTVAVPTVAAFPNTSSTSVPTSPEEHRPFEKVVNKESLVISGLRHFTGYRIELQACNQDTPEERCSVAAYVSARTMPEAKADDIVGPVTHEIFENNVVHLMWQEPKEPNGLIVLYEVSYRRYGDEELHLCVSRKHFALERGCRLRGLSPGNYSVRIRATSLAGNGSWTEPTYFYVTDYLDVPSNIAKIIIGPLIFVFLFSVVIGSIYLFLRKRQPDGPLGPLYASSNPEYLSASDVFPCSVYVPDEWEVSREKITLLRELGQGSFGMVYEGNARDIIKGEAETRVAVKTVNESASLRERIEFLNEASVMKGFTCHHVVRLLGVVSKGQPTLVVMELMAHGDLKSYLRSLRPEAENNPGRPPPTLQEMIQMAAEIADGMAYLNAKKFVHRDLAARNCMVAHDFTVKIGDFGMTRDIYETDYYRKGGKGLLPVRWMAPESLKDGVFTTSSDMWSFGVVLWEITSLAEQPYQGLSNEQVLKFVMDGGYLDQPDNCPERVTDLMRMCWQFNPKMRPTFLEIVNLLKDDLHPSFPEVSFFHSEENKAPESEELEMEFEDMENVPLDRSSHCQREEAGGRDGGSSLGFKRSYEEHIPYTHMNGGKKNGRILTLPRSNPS
Serine/threonine-protein kinase PLK1, sequence (P53350 whole entry): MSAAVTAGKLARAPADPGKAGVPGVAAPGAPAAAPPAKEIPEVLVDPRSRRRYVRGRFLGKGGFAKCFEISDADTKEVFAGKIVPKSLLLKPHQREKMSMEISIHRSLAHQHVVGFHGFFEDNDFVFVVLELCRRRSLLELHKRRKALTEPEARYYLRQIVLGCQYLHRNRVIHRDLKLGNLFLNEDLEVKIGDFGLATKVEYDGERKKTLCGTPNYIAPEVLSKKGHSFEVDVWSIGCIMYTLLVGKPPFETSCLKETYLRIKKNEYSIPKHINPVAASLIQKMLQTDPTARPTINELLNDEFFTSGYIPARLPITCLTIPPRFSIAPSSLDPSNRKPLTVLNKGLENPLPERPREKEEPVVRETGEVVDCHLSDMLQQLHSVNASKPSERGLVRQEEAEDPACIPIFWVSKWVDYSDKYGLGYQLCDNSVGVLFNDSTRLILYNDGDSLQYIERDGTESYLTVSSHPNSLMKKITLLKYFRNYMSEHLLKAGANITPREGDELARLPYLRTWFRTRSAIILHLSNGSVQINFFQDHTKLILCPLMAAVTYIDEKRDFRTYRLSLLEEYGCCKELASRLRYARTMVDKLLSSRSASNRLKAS

SMILES	IC50 [1] [µM]	IC50 [2] [µM]	IC50 [3] [µM]	IC50 [5] [µM]	Activity [4]	GI50 [6] [µM]	GI50 [7] [µM]	GI50 [8] [µM]	IC50 [9] [µM]
O=C1Cc2cnc(Nc3ccc(I)cc3)nc2-c2ccccc2N1	0.4	15	> 100		Active				
COc1ccc2c(c1)NC(=O)Cc1cnc(Nc3ccc(OC)c(O)c3)nc1-2	0.018	0.14	> 100		Active				
COc1ccc2c(c1)NC(=O)Cc1cnc(Nc3ccc(O)cc3)nc1-2	0.028	0.75	> 100		Active				
O=C1Cc2cnc(Nc3ccc(O)cc3)nc2-c2ccccc2N1	0.08	> 100	> 100		Active	3	2.6	> 100	
Cn1c(=O)c2cc3c(nc2n(C)c1=O)-c1cnccc1NC(=O)C3	> 100	> 100	> 100		Active				
O=C1Cc2cnc(Nc3ccccc3Cl)nc2-c2ccccc2N1	6.1	73	> 100		Active				
COc1ccc2c(c1)NC(=O)Cc1cnc(Nc3cccc(O)c3)nc1-2	0.015	0.84	> 100		Active				
COc1ccc2c(c1)NC(=O)Cc1cnc(Nc3ccc(O)c(Cl)c3)nc1-2	0.011	0.36	> 100	0.43	Active				1.2
COc1ccc(Nc2ncc3c(n2)-c2ccccc2NC(=O)C3)cc1O	0.073	5.7	24	2.4	Active	0.25	0.15	19	
COc1ccc(Nc2ncc3c(n2)-c2ncccc2NC(=O)C3)cc1	1.5	> 100	> 100		Active				
O=C1Cc2cnc(Nc3ccc([N+](=O)[O-])cc3)nc2-c2ccccc2N1	0.33	> 100	22		Active				
CCOc1ccc(Nc2ncc3c(n2)-c2ccccc2NC(=O)C3)cc1	0.13	> 100	> 100		Active	0.38	0.75	27	
O=C1Cc2c([nH]c3ccc(Br)cc23)-c2ccccc2N1					Active				
O=C1Cc2cnc(Nc3ccccc3)nc2-c2ccccc2N1	0.14	> 100	> 100		Active				
O=C1Cc2cnc(Nc3ccccc3O)nc2-c2ccccc2N1	0.53	14	> 100		Active				
O=C1Cc2cnc(Nc3cccc(O)c3)nc2-c2ccccc2N1	0.051	19	> 100	1.6	Active				
COc1ccc(Nc2ncc3c(n2)-c2cnccc2NC(=O)C3)cc1	0.19	2.5	> 100		Active				
Cn1c(=O)c2cc3c(nc2n(C)c1=O)-c1ncccc1NC(=O)C3	> 100	> 100	> 100		Active				
COc1ccc(Nc2ncc3c(n2)-c2ccc(OC)cc2NC(=O)C3)cc1	0.05	0.35	> 100		Active				
Cn1c(=O)c2cc3c(nc2n(C)c1=O)-c1ccccc1NC(=O)C3	> 100	> 100	> 100		Active				

More lines, main results first:

IC50 [1] [µM]	IC50 [2] [µM]	IC50 [3] [µM]	IC50 [5] [µM]	SMILES	Activity [4]	GI50 [6] [µM]	GI50 [7] [µM]	GI50 [8] [µM]	IC50 [9] [µM]
8.6	> 100	> 100		COc1ccc2c(c1)NC(=O)Cc1cnc3ccnn3c1-2	Active				
0.19	> 100	> 100		Cc1ccc(Nc2ncc3c(n2)-c2ccccc2NC(=O)C3)cc1	Active				
0.099	1.7	> 100	18.6	CCOc1ccc(Nc2ncc3c(n2)-c2cnccc2NC(=O)C3)cc1	Active	0.4	0.16	> 100	
87	> 100	> 100		O=C1Cc2cnc3ccnn3c2-c2ncccc2N1	Active				
> 100	> 100	> 100		O=C1Cc2cc3c(=O)[nH]c(=O)[nH]c3nc2-c2ccccc2N1	Active				
> 100	> 100	> 100		O=C1Cc2cc3c(=O)[nH]c(=O)[nH]c3nc2-c2cnccc2N1	Active				
16	> 100	> 100		O=C1Cc2cnc3cc(-c4ccccc4)nn3c2-c2ncccc2N1	Active				
0.035	9.3	84	9.6	O=C1Cc2cnc(Nc3ccc(O)c(Cl)c3)nc2-c2ccccc2N1	Active		4.7	39	
2.7	55	> 100		O=C1Cc2cnc(Nc3ccc(O)cc3)nc2-c2ncccc2N1	Active				
> 100	> 100	> 100		COc1ccc2c(c1)NC(=O)Cc1cc3c(=O)n(C)c(=O)n(C)c3nc1-2	Active				
1.2	20	> 100		Cc1cc(O)ccc1Nc1ncc2c(n1)-c1ccccc1NC(=O)C2	Active				
> 100	> 100	> 100		O=C1Cc2cnc3ncnn3c2-c2ncccc2N1	Active				
0.14	2.3	> 100		O=C1Cc2cnc(Nc3cccc(O)c3)nc2-c2cnccc2N1	Active				
0.13	2.6	> 100		O=C1Cc2cnc(Nc3ccc(O)cc3)nc2-c2cnccc2N1	Active				
0.63	> 100	> 100		O=C1Cc2cnc3cc(-c4ccccc4)nn3c2-c2ccccc2N1	Active				
2	> 100	> 100		CCOc1ccc(Nc2ncc3c(n2)-c2ncccc2NC(=O)C3)cc1	Active				
> 100	> 100	> 100		COc1ccc2c(c1)NC(=O)Cc1cc3c(=O)[nH]c(=O)[nH]c3nc1-2	Active				
2.6	> 100	> 100		O=C1Cc2cnc(Nc3cccc(O)c3)nc2-c2ncccc2N1	Active				
66	> 100	> 100		O=C1Cc2cc3c(=O)[nH]c(=O)[nH]c3nc2-c2ncccc2N1	Active				
> 100	> 100	> 100		COc1ccc2c(c1)NC(=O)Cc1cnc3ncnn3c1-2	Active				
1.8	17	11		COc1ccc2c(c1)NC(=O)Cc1cnc3cc(-c4ccccc4)nn3c1-2	Active				
0.29	> 100	> 100		O=C1Cc2cnc(Nc3ccc(Br)cc3)nc2-c2ccccc2N1	Active				
2	> 100	> 100		O=C1Cc2cnc3cc(-c4ccccc4)nn3c2-c2cnccc2N1	Active				
0.19	> 100	> 100		O=C1Cc2cnc(Nc3ccc(Cl)cc3)nc2-c2ccccc2N1	Active				
0.67	> 100	> 100		O=C1Cc2cnc(Nc3ccc(O)c(Cl)c3)nc2-c2ncccc2N1	Active				
12	> 100	> 100		O=C1Cc2cnc3ccnn3c2-c2ccccc2N1	Active				
0.095	47	99		COc1ccc(Nc2ncc3c(n2)-c2ccccc2NC(=O)C3)cc1	Active	0.41	0.51	61	
57	> 100	> 100		O=C1Cc2cnc(Nc3ccccc3Br)nc2-c2ccccc2N1	Active				
